Compounds with a hit are over-represented: about 2.2% of the library has one in this group of screens.
bCat nuc transl: modulators of beta-catenin nuclear translocation, primary screen, imaging, HeLa cells, immunofluorescence, high-content; nuclear translocation activity, % at 5 µM; 190,000 tested, 0.3% active;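 active = nuclear translocation activity above 50% at 5 µM, with a well cell count of 50 or more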;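 also: per-cell ratio of nuclear to cytoplasmic median beta-catenin stain intensity; plate controls were DMSO negative control for no effect and GSK-3 inhibitor IX positive control for full effect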
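test system = HeLa cells, endogenous beta-catenin | dosing = single 5 µM dose plus 0.02–20 µM confirmation series | times = compound treatment 24 h, 37°C, 5% CO2 | technique = beta-catenin immunofluorescence imaging with DAPI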
APP 5UTR inh: inhibitors of APP translation via 5'UTR reporter, primary screen, APP 5'UTR luciferase, SH-SY5Y cells; SH-SY5Y APP 5'UTR-luciferase reporter, luminescence; inhibition, % at 2 µM; 190,000 tested, 0.82% active;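 active = inhibition above a set limit, derived from the sample mean plus 3 SD, cut at about 45% in these data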
Ba/F3 V617F tox: reduced viability of JAK2V617F-dependent Ba/F3 cells, primary screen, JAK2V617F inhibitor project, cell-based, Ba/F3 EpoR-JAK2V617F, luminescence; ATP luminescence; inhibition, % at 5.6 µM; 220,000 tested, 1.1% active; AID 1446, 2008;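 active = inhibition above the campaign mean plus 3 SD over all tested compounds, cut at about 24% in these data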;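 also: cytokine-independent growth of Ba/F3 cells driven by EpoR plus mutant JAK2; 0% = DMSO-treated cells and 100% = JAK inhibitor I control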
BaF3 parental: parental Ba/F3 cell viability inhibition, counter-screen for JAK2V617F inhibitor project, murine pro-B, CellTiter-Glo luminescence | AID 1486, 2009 | CellTiter-Glo ATP luminescence | 220,000 tested, 1.1% active | inhibition, % at 5.6 µM;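 active = inhibition above a per-campaign cutoff, the mean inhibition of all tested compounds plus 3 SD, cut at about 27% in these data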;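 also: 0% = DMSO wells and 100% = JAK Inhibitor I control wells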
MT stabilizer: microtubule stabilizers in HeLa cells, primary screen, imaging, high-content imaging; HeLa tubulin immunostaining HCS, 24 h; share of cells brighter than vehicle mean+2SD; 200,000 tested, 0.83% active; % tubulin-high responders, % at 10 µM;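 active = plate Z-score above 3 for both tubulin-high and condensed-nucleus cell shares, with cell loss under 80%, at 10 µM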;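 also: anti alpha tubulin signal scored within the nucleus-defined area of each cell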
IEC-6 cytotox: cytotoxicity in IEC-6 intestinal epithelial cells, primary screen, cytotoxicity control for KLF5 inhibitor project, cell-based, luminescence. IEC-6 cytotoxicity, luminescence viability. AID 1825, 2009. inhibition, % at 5 µM. 290,000 tested, 0.78% active; in the data active = inhibition above about 22%;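 also: 0% = plate median of test compound wells and 100% = cytotoxic reference compound wells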
BaF3 tox 2: parental Ba/F3 cell viability inhibition, counter-screen for JAK2V617F inhibitor project, murine pro-B, CellTiter-Glo luminescence | cells kept alive by added IL-3 | shares compounds with Ba/F3 V617F tox | inhibition, % at 5.6 µM | 580 tested, 31% active;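 active = cell growth inhibition above the hit limit set in the earlier mutant JAK2 cell screen, cut at about 27% in these data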;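 also: plate controls were DMSO-treated cells for no effect and JAK Inhibitor I control wells for full effect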
JAK2V617F confrm: viability loss in Ba/F3 EpoR-JAK2V617F cells, confirmation, JAK2V617F inhibitor project, cell-based, luminescence, triplicate | CellTiter-Glo luminescence | shares compounds with Ba/F3 V617F tox | 580 tested, 66% active | inhibition, % at 5.6 µM | AID 1521, 2009;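 active = mean inhibition above the hit cutoff derived in the earlier primary screen, cut at about 25% in these data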;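 also: 0% = DMSO-treated cells and 100% = JAK inhibitor I control wells; higher means lower luminescence from reduced cell ATP and viability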
* hit, by the source's call; / = no result shown.

SMILES	bCat nuc transl	APP 5UTR inh	Ba/F3 V617F tox	BaF3 parental	MT stabilizer	IEC-6 cytotox	BaF3 tox 2	JAK2V617F confrm
Cc1cc(C)nc(/N=C(\N)Nc2ccc(OCc3ccccc3)cc2)n1	0	6	34*	11	5	8	5	39*
Cc1cc(NC(=S)N(Cc2cccc(Br)c2)CC2CCC(C(=O)O)CC2)ccc1Cl (stereo not given)	-2	-22	29*	25	2	2	27*	38*
O=C(Nc1cccc2c1[nH]c1ccccc12)C(F)(F)F	2	4	53*	17	2	-2	4	52*
O=C1CCCC2=C1C(c1cccs1)Nc1ccc3ncccc3c12 (stereo not given)	1	6	2	2	4	2	/	/
O=C(O)/C=C/c1cn(-c2ccccc2)nc1-c1ccc(-c2ccc([N+](=O)[O-])cc2)o1	-1	/	-2	-2	/	-7	/	/
COc1cc(NC(=O)c2cccc(Br)c2)nc(OC)n1	2	-43	-4	0	1	5	/	/
Cc1ccc(OCCn2cnc3c(N)ncnc32)cc1	0	4	93*	22	3	6	82*	28*
Oc1ccccc1OCCOc1ccccc1OCCOc1ccccc1O	1	-4	26*	22	/	0	26	71*
O=C(NCCc1ccco1)C(=O)NCC1OCCCN1S(=O)(=O)c1ccc(F)cc1 (stereo not given)	/	/	/	/	/	-2	/	/
CCOc1ccc(N2CC(O)(c3cccs3)[N+]3=C2CCCC3)cc1 (stereo not given)	-2	-10	23*	25	4	8	31*	46*
COc1ccc(CCNC(=O)C(NS(=O)(=O)c2ccc3c(c2)CCN3C(C)=O)C(C)C)cc1OC (stereo not given)	0	12	65*	11	3	-3	-4	-2
CNC(=O)c1[nH]cnc1C(=O)Nc1ccc(OC)cc1	-1	/	0	6	/	7	/	/
Cc1ccc(Nc2nc(N)nc(CCl)n2)cc1	2	/	34*	1	/	-2	0	58*
CCn1cc(CN2CCN(Cc3ccc(C)o3)C(CCO)C2)c2ccccc21 (stereo not given)	0	11	44*	7	3	5	0	4
COc1ccc(C(=O)/C=C/C(=O)N(Cc2ccccc2OC)C(C(=O)NC2CCCCC2)c2ccncc2)c(O)c1 (stereo not given)	0	-4	-1	6	2	1	/	/
CC(=O)N(C)c1ccc(NC(=S)Nc2cccc3ccccc23)cc1	1	-13	3	4	4	8	/	/
CN(C)CCCN(C(=O)CCOc1ccccc1)c1nc2c(F)cccc2s1	-3	34	25*	3	4	-1	4	30*
CN(C)c1ccc(S(=O)(=O)N2CCCCC2)cc1NC(=O)C1=COCCO1	/	/	/	/	/	-2	/	/
COc1ccc(C(=O)N/N=C/c2ccc(OC)c(COc3ccc(F)cc3)c2)cc1	/	/	/	/	/	5	/	/
Nc1ccccc1Nc1cccc(C(F)(F)F)c1	2	7	42*	0	2	-8	40*	93*
CCOC(=O)C1=C(CC)Nc2ccccc2N=C1NC(=O)c1oc2ccccc2c1C	0	-4	-1	2	6	2	/	/
COc1cccc(/C=C/C(=O)OCC(=O)Nc2ccc(N3CCOCC3)cc2)c1OC	0	-12	42*	1	4	2	-4	-5
CCC(=O)N/N=C/c1ccc(-c2ccc([N+](=O)[O-])cc2)o1	0	13	-2	-3	3	0	/	/
CCC(C)N1C(=O)S/C(=C/c2ccc3c(c2)n(C)c(=O)n3C)C1=O (stereo not given)	3	-2	67*	4	2	2	-3	16
CCC1CCCCN1CCCNC(=O)C1CCCN(S(=O)(=O)N2CC(C)CC(C)C2)C1 (stereo not given)	/	/	/	/	/	4	/	/
SMILES	bCat nuc transl	APP 5UTR inh	Ba/F3 V617F tox	BaF3 parental	MT stabilizer	IEC-6 cytotox	BaF3 tox 2	JAK2V617F confrm
Cc1cccc(NC(=O)c2ccccc2O)c1C	-2	-56	4	3	4	4	/	/
CC(C)c1cc(C(=O)N2CCCC(CCC(=O)N3CCN(c4ccccn4)CC3)C2)no1 (stereo not given)	0	/	32*	2	/	6	-4	1
NC(=S)NN=C(Cc1ccccc1)Cc1ccccc1	-6	-7	45*	21	4	-2	50*	60*
O=C(CSc1ccc2ccccc2c1Br)Nc1cccc(S(=O)(=O)NC2=NCCCCC2)c1	0	0	33*	1	2	15	3	75*
Cc1ccc(C)c(N2CCN(CCCNC(=O)Cn3cccc3C(=O)c3ccccc3C)CC2)c1	-2	-2	41*	2	2	15	2	29*
Cc1c(Cc2ccccc2)c(=O)oc2c(O)c(O)ccc12	1	-4	44*	1	4	4	2	64*
O=C(Nc1cccc(NC(=O)c2cccs2)c1)c1ccc([N+](=O)[O-])o1	0	/	39*	0	/	64*	8	72*
COc1ccc([N+](=O)[O-])c(S(=O)(=O)c2ccccc2)n1	0	/	93*	-6	/	15	34*	85*
CCN(Cc1ccc(OC)c(F)c1)C(=O)CCl	3	9	39*	-1	7	-7	13	96*
COc1cc(NC(=O)c2ccc([N+](=O)[O-])o2)ccc1NC(=O)c1cccs1	3	35	4	5	5	-3	/	/
Oc1ccc(/C=C/c2ccnc3ccccc23)cc1	/	-69	47*	26	7	9	7	42*
Cc1ccc(Cl)cc1N1CCN(CC(=O)NC2CCCc3ccccc32)CC1 (stereo not given)	5	-8	58*	4	4	4	-1	6
Cc1cccn2cc(COc3ccc(-c4ccccc4)cc3)nc12	4	-44	48*	25	1	-12	43*	43*
Cc1ccc(S(=O)(=O)N(C)c2ccccc2C(=O)N2CCOCC2)cc1	/	/	/	/	/	3	/	/
COc1ccccc1CC(=O)N(Cc1ccccc1)c1cccc(C)c1	/	/	/	/	/	4	/	/
CCOc1ccc(NC(=O)Cn2c(=O)n(CCCC(=O)NC3CCN(Cc4ccccc4)CC3)c(=O)c3ccccc32)cc1	/	/	/	/	/	-7	/	/
CN(C)c1ccc(C(=O)c2ccccc2)cc1	-12	-65	4	7	3	5	/	/
CCOc1ccc(N2CC(C(=O)Nc3ccccc3C(=O)NC3CC3)CC2=O)cc1 (stereo not given)	/	/	/	/	/	4	/	/
Cc1ccc(/C(O)=C2\C(=O)C(=O)N(C)C2c2cccc([N+](=O)[O-])c2)cc1 (stereo not given)	/	/	/	/	/	1	/	/
